Key:
[1] = target: T1, 5-hydroxytryptamine receptor 1D (Homo sapiens, UniProt P28221); test: Ability to displace [3H]- -5-HT binding to cloned 5-hydroxytryptamine 1D receptor stably expressed in chinese hamster cells (CHO cells); format: cell-based
Summary of the method: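 Human 5-HT1D receptor cloned and stably expressed in CHO cells. Displacement of [3H]-5-HT binding, with radioligand at roughly its KD for the receptor. At least three independent experiments, each run in duplicate. IC50 reported as geometric mean with limits derived from the SEM.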

[2] = target: Serotonin 1 receptors; 5-HT1B & 5-HT1D (Homo sapiens) (UniProt P28222+P28221); test: Selectivity ratio for h-5-HT 1B receptor to that of h5-HT 1D receptors.; format: protein assay
Summary of the method: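 Displacement of [3H]-5-HT binding at cloned human 5-HT1B and 5-HT1D receptors, with radioligand at roughly its KD for each receptor. Ratio obtained by dividing the mean IC50 values for the two receptors.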

[3] = tested on: Rattus norvegicus; test: Drug concentration was measured in plasma samples originating from the cardiac puncture (systemic) at 0.5 hr post administration; format: functional, organism-based
Summary of the method: (§1)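 Rats dosed orally at 3 mg/kg (5 mL/kg, aqueous formulation). Plasma taken from the hepatic portal vein and by cardiac puncture (systemic) at 0.5 and 2 h after dosing. Drug concentration reported in ng/mL.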

[4] = Acid dissociation constant was determined; format: ADME
[5] = tested on: Rattus norvegicus; test: Drug concentration was measured in plasma samples originating from the hepatic portal vein (hpv) at 2 hr post administration; format: functional, organism-based; summary of the method: as §1
[6] = tested on: Rattus norvegicus; test: Drug concentration was measured in plasma samples originating from the hepatic portal vein (hpv) at 0.5 hr post administration; format: functional, organism-based; summary of the method: as §1
[7] = tested on: Rattus norvegicus; test: Drug concentration was measured in plasma samples originating from the cardiac puncture (systemic) at 2 h post administration; format: functional, organism-based; summary of the method: as §1
[8] = target: T1, 5-hydroxytryptamine receptor 1D; test: Maximum stimulation of [35S]GTP-gamma-S, binding expressed relative to the maximal effect produced by the 5-HT; format: functional
Summary of the method: (§2)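 Agonist-induced [35S]GTPγS binding measured in CHO cells stably transfected with the human 5-HT1D receptor. Maximal effect expressed as % of the 5-HT maximum.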

[9] = target: T1, 5-hydroxytryptamine receptor 1D; test: Measurement of agonist induced [35S]GTP-gamma-S, binding in CHO cells stably transfected with 5-hydroxytryptamine 1D receptor; format: functional, cell-based; summary of the method: as §2

T1 sequence (P28221 whole entry): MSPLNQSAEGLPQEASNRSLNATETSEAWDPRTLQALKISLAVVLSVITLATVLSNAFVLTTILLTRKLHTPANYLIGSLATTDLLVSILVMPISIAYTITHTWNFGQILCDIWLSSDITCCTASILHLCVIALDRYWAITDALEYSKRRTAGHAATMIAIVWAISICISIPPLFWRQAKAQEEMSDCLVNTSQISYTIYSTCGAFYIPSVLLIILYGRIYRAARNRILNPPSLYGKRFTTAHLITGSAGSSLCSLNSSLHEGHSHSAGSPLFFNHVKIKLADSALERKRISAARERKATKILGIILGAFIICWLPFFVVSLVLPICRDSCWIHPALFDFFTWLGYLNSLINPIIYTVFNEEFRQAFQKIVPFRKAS

`CN1C[C@@H](CN(C#N)Cc2ccccc2)C[C@@H]1Cc1c[nH]c2ccc(-n3ccnc3)cc12` showed an IC50 [1] of 3.3 nM and a Selectivity [2] of 6.7.
With `CN(Cc1ccccc1)C[C@H]1C[C@H](Cc2c[nH]c3ccc(-n4ccnc4)cc23)N(C)C1` the IC50 [1] was 0.9 nM, the Absorption [3] was < 4 ng/mL and the pKa [4] was 8.7. The Absorption [5] was 30 ng/mL, the Absorption [6] was 21 ng/mL and the Absorption [7] was < 4 ng/mL. For the same compound, the Selectivity [2] was 6.9.
In the case of `c1ccc(CNC[C@@H]2CCN(CCc3c[nH]c4ccc(-n5cnnc5)cc34)C2)cc1`, the Absorption [3] is reported as < 5 ng/mL, the Efficacy [8] is reported as 102 and the Absorption [5] is reported as < 5 ng/mL. For the same compound, the Absorption [6] was < 5 ng/mL, the Absorption [7] was < 5 ng/mL and the Selectivity [2] was 62.
`CN1[C@@H](Cc2c[nH]c3ccc(-n4cnnc4)cc23)C[C@@H]2CN(Cc3ccc(F)cc3)C[C@@H]21` (racemic) gave an IC50 [1] of 0.8 nM, an EC50 [9] of 2.9 nM and an Efficacy [8] of 88. The Selectivity [2] was 13.
With `CN1[C@@H](Cc2c[nH]c3ccc(-n4cnnc4)cc23)C[C@@H]2CN(Cc3ccccc3)C[C@@H]21` (racemic) the IC50 [1] was 0.9 nM, the EC50 [9] was 0.5 nM and the pKa [4] was 8.5. The Efficacy [8] was 96 and the Selectivity [2] was 6.7.
Work on `CN1[C@@H](Cc2c[nH]c3ccc(-n4cnnc4)cc23)C[C@@H]2CN(CCc3cccc(F)c3)C[C@@H]21` (racemic) yielded an IC50 [1] of 1.2 nM, an EC50 [9] of 1.9 nM and an Efficacy [8] of 63. It also gave a Selectivity [2] of 15.
With `CN1[C@@H](Cc2c[nH]c3ccc(-n4ccnc4)cc23)C[C@@H]2CN(Cc3ccccc3)C[C@@H]21` (racemic) the IC50 [1] was 0.7 nM, the Absorption [3] was 47 ng/mL and the EC50 [9] was 1.2 nM. For the same compound, the Efficacy [8] was 69, the Absorption [5] was 105 ng/mL and the Absorption [6] was 558 ng/mL. For the same compound, the Absorption [7] was 10 ng/mL and the Selectivity [2] was 8.4.

From ChEMBL document CHEMBL1132098, “2,7-diazabicyclo[3.3.0]octanes as novel h5-HT receptor agonists” (Bioorg Med Chem Lett, 1999)
